ChEMBL document CHEMBL1157933, “The anti-cancer, anti-inflammatory and tuberculostatic activities of a series of 6,7-substituted-5,8-quinolinequinones” (Bioorg Med Chem, 2010)
In brackets after ≈: the same amount, converted by molar mass.

These molecules were tested on Mycobacterium tuberculosis (assay: Antitubercular activity against Mycobacterium bovis BCG after 7 days by alamar blue assay). Conditions: variant bovis BCG, 168 h.
Type: functional
Method in brief: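 Frozen BCG stock thawed, lightly sonicated, diluted in Dubos broth/OADC to 4 × 10^4 bacteria/well; compounds at varied concentrations in PBS/2.5-5% DMSO, 37 °C for 7 days, then Alamar Blue 24 h. Ethambutol control; triplicate.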
`O=C1C(NC(c2ccccc2)c2ccccc2)=C(Cl)C(=O)c2ncccc21` was tested, and the MIC was 6.3 µg/mL (≈ 16.8 µM).
For `Cc1ccc(S(=O)(=O)C2=C(Cl)C(=O)c3ncccc3C2=O)cc1`, the MIC was > 50 µg/mL.
`O=C1C(Cl)=C(NCCBr)C(=O)c2ncccc21` was tested, and the MIC was 6.3 µg/mL (≈ 20 µM).
With `CNC1=C([S+](C)[O-])C(=O)c2cccnc2C1=O` (stereo unspecified) the MIC was > 50 µg/mL.
Molecule `CNC1=C(Sc2ccccc2)C(=O)c2cccnc2C1=O` has an MIC of 12.5 µg/mL (≈ 42.2 µM).
`CNC1=C(Cl)C(=O)c2cccnc2C1=O` showed an MIC of 12.5 µg/mL (≈ 56.1 µM).
Work on `O=C1C(NCCCl)=C(Cl)C(=O)c2ncccc21` yielded an MIC of 6.3 µg/mL (≈ 23.2 µM).
`CSC1=C(N)C(=O)c2cccnc2C1=O` showed an MIC of 6.3 µg/mL (≈ 28.6 µM).
`O=C1C(NCCBr)=C(Cl)C(=O)c2ncccc21` showed an MIC of 3.13 µg/mL (≈ 9.92 µM).
`CNC1=C([S+](C)[O-])C(=O)c2ncccc2C1=O` (stereo unspecified) gave an MIC of 25 µg/mL (≈ 99.9 µM).
`O=C1c2cccnc2C(=O)C2SCCNC12` (stereo unspecified) showed an MIC of 6.3 µg/mL (≈ 26.9 µM).
With `Cc1ccc2c(n1)C(=O)C(Cl)=C(NCCBr)C2=O` the MIC was 12.5 µg/mL (≈ 37.9 µM).
`CS(=O)(=O)C1=C(N)C(=O)c2cccnc2C1=O` was tested, and the MIC was 25 µg/mL (≈ 99.1 µM).
For `O=C1C(Sc2ccccc2)=C(Sc2ccccc2)C(=O)c2ncccc21`, the MIC was > 50 µg/mL.
`CNC1=C(SC)C(=O)c2cccnc2C1=O` was tested, and the MIC was > 50 µg/mL.
With `CSC1=C(SC)C(=O)c2ncccc2C1=O` the MIC was 6.3 µg/mL (≈ 25.1 µM).
`O=C1C2=C(NCCS2)C(=O)c2ncccc21` showed an MIC of 6.3 µg/mL (≈ 27.1 µM).
`CNC1=C(Sc2ccccc2)C(=O)c2ncccc2C1=O` showed an MIC of 12.5 µg/mL (≈ 42.2 µM).
Molecule `O=C1C(Cl)=C(NCCCl)C(=O)c2ncccc21` has an MIC of 12.5 µg/mL (≈ 46.1 µM).
Work on `C[S+]([O-])C1=C(N)C(=O)c2cccnc2C1=O` (stereo unspecified) yielded an MIC of 1.56 µg/mL (≈ 6.6 µM).
`Cc1ccc2c(n1)C(=O)C(NCCBr)=C(Cl)C2=O` showed an MIC of 12.5 µg/mL (≈ 37.9 µM).
`CNC1=C(Cl)C(=O)c2ncccc2C1=O` showed an MIC of 12.5 µg/mL (≈ 56.1 µM).
`Cc1ccc2c(n1)C(=O)C(Cl)=C(Cl)C2=O` showed an MIC of 6.3 µg/mL (≈ 26 µM).
`CNC1=C(SC)C(=O)c2ncccc2C1=O` was tested, and the MIC was 12.5 µg/mL (≈ 53.4 µM).
Molecule `Oc1c(Sc2ccccc2)c(Sc2ccccc2)c(O)c2ncccc12` has an MIC of 25 µg/mL (≈ 66.2 µM).
Work on `Cc1ccc(S(=O)(=O)C2=C(S(=O)(=O)c3ccc(C)cc3)C(=O)c3ncccc3C2=O)cc1` yielded an MIC of 6.3 µg/mL (≈ 13.5 µM).
